The values below come from ChEMBL document CHEMBL2406950, “Replacement of a quinone by a 5-O-acetylhydroquinone abolishes the accidental necrosis inducing effect while preserving the apoptosis-inducing effect of renieramycin M on lung cancer cells” (J Nat Prod, 2013).

The source made the active and inactive calls. No cut-off for these calls is given here.

The subject of data set [1] is NCI-H23. Kind of data set: Induction of intracellular ROS generation in human H23 cells at 20 uM after 6 hrs by DCFH2-DA staining based fluorescence assay. In kind it is functional, cell-based. In short, it runs like this:
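H23 cells seeded 24 h at 37 °C, medium removed, then loaded with DCFH2-DA (10 μM final) in PBS for 30 min at 4 °C. Compound added at 20 μM and incubated 6 h at 37 °C. Fluorescence read on a microplate reader (excitation 480 nm, 530 nm band-pass). Triplicate samples, means ± SD.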

Data set [2] can be described thus: Toxicity in human H23 cells assessed as induction of accidental necrosis at 20 uM after 24 hrs by Hoechst 33342/propidium iodide staining-based fluorescence microscopy. Type of data set: cell-based. To be noted: nci-h23, 24 h. The gist of the method: (§1)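 H23 cells exposed to compound (0–20 μM range) for 24 h at 37 °C, then co-stained 30 min at 37 °C with 10 μM Hoechst 33342 and 10 μM PI. Scored by fluorescence microscopy: condensed or fragmented nuclei counted as apoptotic, PI-positive membrane-damaged cells counted as accidental necrotic. Results given as percentages; means ± SD of three independent experiments.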

Data set [3] can be described thus: Toxicity in human HK2 cells assessed as induction of accidental necrosis at 20 uM after 24 hrs by propidium iodide staining. In kind it is cell-based. To be noted: hk-2, 24 h. The gist of the method:
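Normal human kidney HK-2 cells exposed to compound at 20 μM for 24 h. Accidental necrotic cells identified by propidium iodide staining and expressed as percentage.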

Data set [4] has as its system NCI-H23. The experiment in a line: Cytotoxicity against human H23 cells assessed as cell viability at 20 uM after 24 hrs by MTT assay. Type of data set: functional, cell-based. The gist of the method:
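H23 non-small-cell lung cancer cells (RPMI 1640, 5% FBS, 2 mM L-glutamine) plated at 1.5 × 10^5 cells/mL, grown 24 h at 37 °C, then exposed to compound 24 h at 37 °C. MTT 500 μg/mL added for 4 h; formazan dissolved in DMSO, absorbance read at 570 nm. Viability given as percent of untreated control; at least three replicate cultures.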
(Tetrazolium assays rely on reduction of a dye to a coloured formazan, in cell work by metabolically active cells.)

In data set [5] the test system is NCI-H23. The experiment in a line: Induction of apoptosis in human H23 cells at 20 uM after 24 hrs by Hoechst 33342/propidium iodide staining-based fluorescence microscopy. In kind it is functional, cell-based. The gist of the method: as §1
The subject of data set [6] is NCI-H23. Kind of data set: Induction of intracellular H2O2 generation in human H23 cells at 20 uM after 6 hrs by DCFH2-DA staining based fluorescence assay in presence of sodium pyruvate. Type of data set: functional, cell-based. In short, it runs like this:
(§2)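 Seeded cells (24 h) loaded 30 min at 4 °C with 10 μM DCFH2-DA in PBS, with or without 1 mM scavenger (NAC, or sodium pyruvate for H2O2). Then 20 μM compound was added and cells incubated 0−6 h at 37 °C. Fluorescence read at ex 480 nm / 530 nm band-pass. Triplicate samples.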

In data set [7] the test system is NCI-H23. The experiment in a line: Induction of intracellular hydroxyl radical generation in human H23 cells at 20 uM after 6 hrs by DCFH2-DA staining based fluorescence assay in presence of HPF. In kind it is functional, cell-based. In short, it runs like this: (§3)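 Seeded cells loaded 30 min at 4 °C with 10 μM probe in PBS: HPF for hydroxyl radical, DHE for superoxide. Then 20 μM compound was added for 0−6 h at 37 °C. Plate fluorescence read at ex 490/515 nm (HPF) and ex 488/610 nm (DHE). Triplicate samples.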

For data set [8], the system named is NCI-H23. The experiment in a line: Induction of ROS generation in human H23 cells assessed as cell viability at 20 uM after 24 hrs by MTT assay in presence of N-acetylcysteine.
Data set [9] concerns NCI-H23. The experiment in a line: Induction of intracellular ROS generation in human H23 cells at 20 uM after 6 hrs by DCFH2-DA staining based fluorescence assay in presence of N-acetylcysteine. In kind it is functional, cell-based. The gist of the method: as §2
Data set [10] is described as follows: Induction of accidental necrosis in human H23 cells assessed as loss of membrane integrity at 5 to 20 uM after 24 hrs by trypan blue exclusion assay. In kind it is cell-based. To be noted: nci-h23, 24 h. In short, it runs like this:
(§4)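 Attached cells exposed 24 h to 0−20 μM were collected into 3% FBS/PBS and fixed in absolute ethanol at −20 °C for 24 h. They were stained 40 min at 37 °C in PI buffer containing RNase A and Triton X-100. Sub-G0 fraction was taken from the flow cytometry DNA histogram. The same cells were stained with trypan blue and counted on an automated counter, with membrane-damaged cells scored as necrotic.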

The subject of data set [11] is NCI-H23. The experiment in a line: Induction of ROS generation in human H23 cells assessed as apoptotic cells at 20 uM after 24 hrs by Hoechst 33342/propidium iodide staining-based fluorescence microscopy in presence of N-acetylcysteine. Type of data set: functional, cell-based. The gist of the method: (§5)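 Cells plated 24 h, then incubated 1 h at 37 °C with or without 1 mM NAC before 20 μM compound for 24 h. Staining used 10 μM Hoechst 33342 plus 10 μM PI for 30 min at 37 °C. Condensed or fragmented nuclei were scored as apoptotic and PI-stained nuclei as accidental necrotic, by fluorescence microscopy.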

Data set [12] concerns NCI-H23. The experiment in a line: Induction of apoptosis in human H23 cells at 1 to 20 uM after 24 hrs by Hoechst 33342/propidium iodide staining-based fluorescence microscopy. In kind it is functional. In short, it runs like this: as §1
Data set [13] deals with NCI-H23. Kind of data set: Cytotoxicity against human H23 cells assessed as cell viability after 24 hrs by MTT assay. In kind it is functional, cell-based. In short, it runs like this:
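H23 cells (1.5 × 10^5 cells/mL) grown 24 h at 37 °C in RPMI 1640, then exposed to 0−20 μM compound for 24 h at 37 °C. MTT (500 μg/mL) added for 4 h, formazan dissolved in DMSO, absorbance read at 570 nm. Viability expressed as percent of untreated control; at least three replicate cultures.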

Data set [14] can be described thus: Induction of intracellular superoxide anion generation in human H23 cells at 20 uM after 6 hrs by DCFH2-DA staining based fluorescence assay in presence of dihydroethidium relative to control. In kind it is cell-based. As to conditions: nci-h23, 6 h. In short, it runs like this:
as §3

In data set [15] the test system is NCI-H23. Kind of data set: Induction of apoptosis in human H23 cells assessed as accumulation of sub-G0 fraction after 24 hrs by propidium iodide staining-based flow cytometry. In kind it is functional, cell-based. The gist of the method: as §4
(In general: A flow cytometer gives signals particle by particle.)

Data set [16] is described as follows: Induction of ROS generation in human H23 cells assessed as accidental necrotic cells at 20 uM after 24 hrs by Hoechst 33342/propidium iodide staining-based fluorescence microscopy in presence of N-acetylcysteine. In kind it is cell-based. As to conditions: nci-h23, 24 h. In short, it runs like this: as §5
The nature of data set [17]: Toxicity in human H23 cells assessed as induction of accidental necrosis at 1 to 20 uM after 24 hrs by Hoechst 33342/propidium iodide staining-based fluorescence microscopy. Type of data set: cell-based. To be noted: nci-h23, 24 h. The gist of the method:
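H23 cells exposed to 0−20 μM compound for 24 h at 37 °C, then stained 30 min at 37 °C with 10 μM Hoechst 33342 and 10 μM PI. PI-stained, membrane-damaged cells were scored as accidental necrotic under a fluorescence microscope.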

With `C/C=C(/C)C(=O)OC[C@H]1c2c(c(OC(C)=O)c(C)c(OC)c2OC(C)=O)C[C@H]2[C@H]3c4c(c(OC(C)=O)c(C)c(OC)c4OC(C)=O)C[C@@H]([C@H](C#N)N12)N3C`, the result in data set [1] and in data set [5] was inactive. Besides, the Activity result in data set [2] and in data set [3] was “Non-toxic” in each case. Moreover, in data set [4], the result was Active.
As for `C/C=C(/C)C(=O)OC[C@H]1c2c(O)c(OC)c(C)c(OC(C)=O)c2C[C@H]2[C@H]3C4=C(C[C@@H]([C@H](C#N)N12)N3C)C(=O)C(C)=C(OC)C4=O`, the outcome in [6], in [7] and in [9] was inactive. For the same molecule, the outcome in data set [1], in data set [8] and in data set [11] was Active. Further, the Activity result in [3] is “Non-toxic”; in [10], 1%; in data set [12] it was 46%; in data set [13], “Dose-dependent effect”; in data set [14] it was “Non-toxic”; in [15] it was “Dose-dependent effect”.
On to `C/C=C(/C)C(=O)OC[C@H]1C2=C(C[C@H]3[C@H]4C5=C(C[C@@H]([C@H](C#N)N13)N4C)C(=O)C(C)=C(OC)C5=O)C(=O)C(C)=C(OC)C2=O` [RENIERAMYCIN M], for which the outcome in data set [6], in data set [7], in [8] and in data set [9] was inactive. Besides, the result in data set [1] and in data set [11] was Active. For the same molecule, the Activity in data set [3] was 60%; in data set [16] it was “Non-toxic”; in data set [10] it was 10%; in data set [17], 2.5%; in [12], 51%; in [13] it was “Dose-dependent effect”. Besides, the Activity result is “Toxic” in [14] and “Dose-dependent effect” in data set [15].
